Measurements taken from ChEMBL document CHEMBL1136492, “Design and syntheses of melanocortin subtype-4 receptor agonists: evolution of the pyridazinone archetype” (Bioorg Med Chem Lett, 2003).

Key:
Melanocortin receptor 4 [1] = target: T1, Melanocortin receptor 4 (Homo sapiens, UniProt P32245); assay: Percentage of cAMP accumulation of compound relative to alpha-MSH, at human MC4R; type: functional
Method in brief: (§1)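 cAMP accumulation at human MC4R, measured relative to α-MSH. EC50 is the inflection point of the cAMP dose-response curve. Where no EC50 is given, the value is the accumulation at the highest concentration tested. %Max is the accumulation at 10 µM compound relative to α-MSH. Values are means of at least two separate experiments.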

Melanocortin receptor 4 [2] = target: T1, Melanocortin receptor 4; assay: Concentration required to inhibit binding of [125I]-NDP-alpha-MSH from membranes prepared from CHO cells expressing human melanocortin subtype-4-receptor (MC4R); type: cell membranes
Method in brief: (§2)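 Competition binding using membranes from CHO cells expressing human MC4R, with [125I]-NDP-α-MSH as radioligand. IC50 is the compound concentration that inhibits radioligand binding by 50%. Values are means of at least two separate experiments.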

Melanocortin receptor 4 [3] = target: T1, Melanocortin receptor 4; assay: Percentage of cAMP accumulation at 10 uM of compound relative to alpha-MSH, at human MC4R; type: functional; method in brief: as §1
Melanocortin receptor 4 [4] = target: T1, Melanocortin receptor 4; assay: Effective concentration for cAMP accumulation relative to alpha-MSH at human MC4R; type: functional; method in brief: as §1
Melanocortin receptor 5 = Melanocortin receptor 5 (Homo sapiens, UniProt P33032); assay: Concentration required to inhibit binding of [125I]NDP-alpha-MSH from membranes prepared from CHO cells expressing human melanocortin subtype-5-receptor (MC5R); type: cell membranes
Chain of Melanocortin receptor 5 (P33032 whole entry): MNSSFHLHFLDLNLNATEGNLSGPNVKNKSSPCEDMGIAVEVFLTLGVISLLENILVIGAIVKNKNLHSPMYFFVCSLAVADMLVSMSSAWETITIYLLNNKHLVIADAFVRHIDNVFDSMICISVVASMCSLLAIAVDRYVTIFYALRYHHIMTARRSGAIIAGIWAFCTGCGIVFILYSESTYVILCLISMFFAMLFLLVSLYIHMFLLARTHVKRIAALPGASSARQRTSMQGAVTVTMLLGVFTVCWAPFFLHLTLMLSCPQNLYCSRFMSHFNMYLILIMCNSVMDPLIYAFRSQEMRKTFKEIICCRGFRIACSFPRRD

Melanocortin receptor 3 = Melanocortin receptor 3 (Homo sapiens, UniProt P41968); assay: Concentration required to inhibit binding of [125I]NDP-alpha-MSH from membranes prepared from CHO cells expressing human melanocortin subtype-3-receptor (MC3R); type: cell membranes
Chain of Melanocortin receptor 3 (P41968 whole entry): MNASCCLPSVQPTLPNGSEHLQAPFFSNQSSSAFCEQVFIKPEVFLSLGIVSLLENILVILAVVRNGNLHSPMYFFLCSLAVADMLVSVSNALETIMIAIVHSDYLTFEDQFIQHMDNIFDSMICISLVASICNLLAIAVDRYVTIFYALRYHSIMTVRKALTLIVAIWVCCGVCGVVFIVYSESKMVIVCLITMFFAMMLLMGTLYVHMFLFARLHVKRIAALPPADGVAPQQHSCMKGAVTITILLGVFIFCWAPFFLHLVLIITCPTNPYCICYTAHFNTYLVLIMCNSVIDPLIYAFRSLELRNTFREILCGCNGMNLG

Melanocortin receptor 4 [5] = target: T1, Melanocortin receptor 4; assay: Concentration required to inhibit binding of [125I]NDP-alpha-MSH from membranes prepared from CHO cells expressing human MC4R; type: cell membranes; method in brief: as §2

T1 sequence (P32245 whole entry): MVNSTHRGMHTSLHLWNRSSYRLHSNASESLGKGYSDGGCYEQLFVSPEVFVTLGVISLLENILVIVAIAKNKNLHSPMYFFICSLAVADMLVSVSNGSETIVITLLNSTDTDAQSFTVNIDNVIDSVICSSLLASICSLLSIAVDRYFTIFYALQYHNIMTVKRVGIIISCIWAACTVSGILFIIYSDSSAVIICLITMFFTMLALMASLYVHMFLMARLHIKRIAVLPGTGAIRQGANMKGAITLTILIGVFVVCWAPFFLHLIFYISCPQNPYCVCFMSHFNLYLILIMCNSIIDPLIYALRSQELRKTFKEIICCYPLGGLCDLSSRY

O=C(N[C@H](Cc1ccc(Cl)cc1)C(=O)N1CCC(Cn2cncn2)(C2CCCCC2)CC1)[C@H]1CCc2ccccc2N1
Max (Melanocortin receptor 4 [1]): 97% | IC50 (Melanocortin receptor 4 [2]): 1.2 nM

COc1ccc(-n2nc(Sc3ccc(Cl)cc3)cc(CC[C@H](C)NC(=O)[C@H]3CNCC[C@H]3c3ccccc3)c2=O)cc1
Max (Melanocortin receptor 4 [3]): 13% | IC50 (Melanocortin receptor 4 [2]): 9020 nM

COc1ccc(-n2nc(Sc3ccc(Cl)cc3)cc(CC[C@@H](C)NC(=O)[C@@H]3CNCC[C@H]3c3ccccc3)c2=O)cc1
Max (Melanocortin receptor 4 [3]): 32% | EC50 (Melanocortin receptor 4 [4]): > 5000 nM | IC50 (Melanocortin receptor 4 [2]): 2060 nM

COc1ccc(-n2nc(Sc3ccc(Cl)cc3)cc(CC[C@@H](C)NC(=O)[C@H]3CNC[C@@H]3c3ccccc3)c2=O)cc1 [listing 1 of 3 here]
Max (Melanocortin receptor 4 [3]): 103% | Max (Melanocortin receptor 4 [1]): 97%

COc1ccc(-n2nc(Sc3ccc(Cl)cc3)cc(CC[C@@H](C)NC(=O)[C@H]3CNC[C@@H]3c3ccccc3)c2=O)cc1 [listing 2 of 3 here]
EC50 (Melanocortin receptor 4 [4]): 250 nM | IC50 (Melanocortin receptor 4 [2]): 380 nM

COc1ccc(-n2nc(Sc3ccc(Cl)cc3)cc(CC(C)CNC(=O)[C@H]3CNCC[C@@H]3c3ccccc3)c2=O)cc1 (stereo partly drawn)
Max (Melanocortin receptor 4 [1]): 35% | EC50 (Melanocortin receptor 4 [4]): > 5000 nM | IC50 (Melanocortin receptor 4 [2]): 2170 nM

COc1ccc(-n2nc(Sc3ccc(Cl)cc3)cc(CC[C@H](C)NC(=O)[C@H]3CNC[C@@H]3c3ccccc3)c2=O)cc1
Max (Melanocortin receptor 4 [1]): 67% | EC50 (Melanocortin receptor 4 [4]): 5800 nM | IC50 (Melanocortin receptor 4 [2]): 975 nM

COc1ccc(-n2nc(Sc3ccc(Cl)cc3)cc(CC[C@H](C)NC(=O)[C@H]3CNCC[C@@H]3c3ccccc3)c2=O)cc1
Max (Melanocortin receptor 4 [3]): 65% | EC50 (Melanocortin receptor 4 [4]): 1730 nM | IC50 (Melanocortin receptor 4 [2]): 1200 nM

COc1ccc(-n2nc(Sc3ccc(Cl)cc3)cc(CC[C@@H](C)NC(=O)[C@H]3CNCC[C@@H]3c3ccccc3)c2=O)cc1
Max (Melanocortin receptor 4 [3]): 77% | IC50 (Melanocortin receptor 5): 1410 nM | EC50 (Melanocortin receptor 4 [4]): 177 nM | IC50 (Melanocortin receptor 4 [2]): 33 nM | IC50 (Melanocortin receptor 3): 2170 nM

COc1ccc(-n2nc(Sc3ccc(Cl)cc3)cc(C(C)CCNC(=O)[C@H]3CNCC[C@@H]3c3ccccc3)c2=O)cc1 (stereo partly drawn)
Max (Melanocortin receptor 4 [1]): 31% | EC50 (Melanocortin receptor 4 [4]): > 5000 nM | IC50 (Melanocortin receptor 4 [2]): 3930 nM

COc1ccc(-n2nc(Sc3ccc(Cl)cc3)cc(CCCNC(=O)[C@H]3CNCC[C@@H]3c3ccccc3)c2=O)cc1
Max (Melanocortin receptor 4 [1]): 20% | EC50 (Melanocortin receptor 4 [4]): 500 nM | IC50 (Melanocortin receptor 4 [2]): 1970 nM

COc1ccc(-n2nc(Sc3ccc(Cl)cc3)cc(CC[C@H](C)NC(=O)[C@@H]3CNCC[C@H]3c3ccccc3)c2=O)cc1
Max (Melanocortin receptor 4 [3]): 5% | IC50 (Melanocortin receptor 4 [2]): 2990 nM

COc1ccc(-n2nc(Sc3ccc(Cl)cc3)cc(CC[C@@H](C)NC(=O)[C@H]3CNC[C@@H]3c3ccccc3)c2=O)cc1 [listing 3 of 3 here]
EC50 (Melanocortin receptor 4 [4]): 405 nM | IC50 (Melanocortin receptor 4 [2]): 190 nM

COc1ccc(-n2nc(Sc3ccc(Cl)cc3)cc(CC[C@@H](C)NC(=O)[C@H]3CCNC[C@@H]3c3ccccc3)c2=O)cc1
Max (Melanocortin receptor 4 [3]): 85% | EC50 (Melanocortin receptor 4 [4]): 237 nM | IC50 (Melanocortin receptor 4 [2]): 130 nM

COc1ccc(-n2nc(Sc3ccc(Cl)cc3)cc(CCCNC(=O)[C@H]3CNC[C@@H]3c3ccccc3)c2=O)cc1
Max (Melanocortin receptor 4 [1]): 22% | EC50 (Melanocortin receptor 4 [4]): 820 nM | IC50 (Melanocortin receptor 4 [2]): 1240 nM

COc1ccc(-n2nc(Sc3ccc(Cl)cc3)cc(CC[C@H](C)NC(=O)[C@@H]3CNCC[C@@H]3c3ccccc3)c2=O)cc1
Max (Melanocortin receptor 4 [3]): 12%

COc1ccc(-n2nc(Sc3ccc(Cl)cc3)cc(CC[C@@H](C)NC(=O)[C@H]3CNCC[C@H]3c3ccccc3)c2=O)cc1
Max (Melanocortin receptor 4 [3]): 54% | EC50 (Melanocortin receptor 4 [4]): 4050 nM | IC50 (Melanocortin receptor 4 [2]): 2240 nM

COc1ccc(-n2nc(Sc3ccc(Cl)cc3)cc(CCC(C)NC(=O)[C@H]3CCNC[C@@H]3c3ccccc3)c2=O)cc1 (stereo partly drawn)
Max (Melanocortin receptor 4 [1]): 79% | EC50 (Melanocortin receptor 4 [4]): 260 nM | IC50 (Melanocortin receptor 4 [2]): 339 nM

COc1ccc(-n2nc(Sc3ccc(Cl)cc3)cc(CCC(C)NC(=O)[C@H]3CNCC[C@@H]3c3ccccc3)c2=O)cc1 (stereo partly drawn)
Max (Melanocortin receptor 4 [1]): 82% | EC50 (Melanocortin receptor 4 [4]): 227 nM | IC50 (Melanocortin receptor 4 [2]): 41 nM

COc1ccc(-n2nc(Sc3ccc(Cl)cc3)cc(CCCNC(=O)[C@H]3CCNC[C@@H]3c3ccccc3)c2=O)cc1
Max (Melanocortin receptor 4 [1]): 28% | EC50 (Melanocortin receptor 4 [4]): > 5000 nM | IC50 (Melanocortin receptor 4 [2]): 2750 nM

COc1ccc(-n2nc(Sc3ccc(Cl)cc3)cc(CCC(=O)NC3CCCCNC3=O)c2=O)cc1 (stereo not drawn)
Max (Melanocortin receptor 4 [3]): 0% | IC50 (Melanocortin receptor 4 [5]): 2.27 nM

COc1ccc(-n2nc(Sc3ccc(Cl)cc3)cc(CCC(=O)N[C@@H]3CCc4ccccc4NC3=O)c2=O)cc1
Max (Melanocortin receptor 4 [1]): 34% | EC50 (Melanocortin receptor 4 [4]): 3060 nM | IC50 (Melanocortin receptor 4 [2]): 144 nM

COc1ccc(-n2nc(Sc3ccc(Cl)cc3)cc(CCC(=O)NCCOc3ccccc3)c2=O)cc1
Max (Melanocortin receptor 4 [3]): 15% | IC50 (Melanocortin receptor 4 [5]): 5600 nM

COc1ccc(-n2nc(Sc3ccc(Cl)cc3)cc(CC[C@@H](C)NC(=O)[C@@H]3CNCC[C@@H]3c3ccccc3)c2=O)cc1
Max (Melanocortin receptor 4 [3]): 38% | EC50 (Melanocortin receptor 4 [4]): > 5000 nM
